# Source: PubChem (several laboratories)
# Shown are actives, neighbours in structure and some others; about 1.9% of the full set was active somewhere.
# RanGTP-Impb inh – inhibitors of RanGTP-importin-beta interaction, primary screen, biochemical, FRET, CFP-Ran, YFP-importin-beta, homogeneous; cell-free CFP-Ran/YFP-importin-beta FRET ratio; inhibition, % (concentration not given with the values); 300,000 tested, 1.1% active;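 active means more than half of the replicate wells show a fall in the fluorescence ratio signal beyond about 16%, limit read from the data, passing the limit was not always enough; inconclusive means exactly half of the replicate wells pass the set limit; inactive means fewer than half of replicates pass the limit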
# Runt-SMMHC FRET – Runt domain-CBFb-SMMHC interaction inhibition | Q01196+Q13951 | Cerulean-Runt/Venus-CBFb-SMMHC FRET ratio 530/480, 1 h | inhibition, % at 20 µM | 220,000 tested, 0.74% active;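 active means mean inhibition across duplicate retests at 20 µM reaching about 50%, limit read from the data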;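 further: inhibitors lower the FRET ratio by blocking Runt binding to CBFb-SMMHC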
# Runt-CBFb FRET – inhibitors of human RUNX1 Runt domain binding to CBFb | Cerulean-Runt/Venus-CBFb FRET ratio 530/480, 1 h | Q01196+Q13951 | inhibition, % at 20 µM | 220,000 tested, 0.46% active;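 active means inhibition over about 50% at 20 µM in the single-dose screen, limit read from the data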
#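 Assay system: Cerulean-Runt domain fusion protein, energy donor; Signal: fluorescence energy transfer, 422 nm excitation, 530/480 nm emission; Timing: 1 h compound exposure, room temperature; Control set: unlabeled CBFb; Medium: Tris buffer pH 7.5 with salts and BSA; Compound: single test concentration of 20 µM, 1% DMSO final; Probe or stimulus: Venus-CBFb 100 nM.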
# Hck-Nef inh – blocks Nef-activated human Hck kinase; 220,000 tested, 0.68% active; Recombinant Hck-YEEI plus Nef, Z-Lyte FRET kinase assay; inhibition, % at 20 µM; P08631;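 active means Hck-Nef kinase inhibition above about 50%, limit read from the data; inactive means inhibition below that limit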
# Target sequence (P08631 whole entry, looked up): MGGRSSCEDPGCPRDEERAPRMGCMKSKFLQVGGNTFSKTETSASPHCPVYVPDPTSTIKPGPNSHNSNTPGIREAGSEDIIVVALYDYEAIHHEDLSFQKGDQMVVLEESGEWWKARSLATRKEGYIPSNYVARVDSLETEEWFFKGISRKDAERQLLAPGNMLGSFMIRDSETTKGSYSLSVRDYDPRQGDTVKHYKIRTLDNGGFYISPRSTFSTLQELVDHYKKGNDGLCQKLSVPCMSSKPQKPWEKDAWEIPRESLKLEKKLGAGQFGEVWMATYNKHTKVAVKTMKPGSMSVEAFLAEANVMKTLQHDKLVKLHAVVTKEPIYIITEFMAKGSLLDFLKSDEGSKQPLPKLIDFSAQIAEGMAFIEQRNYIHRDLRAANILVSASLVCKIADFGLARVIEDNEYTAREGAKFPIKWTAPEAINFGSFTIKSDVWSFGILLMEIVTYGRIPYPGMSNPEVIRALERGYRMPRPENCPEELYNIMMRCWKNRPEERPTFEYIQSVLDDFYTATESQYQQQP
# Tb hexokinase – T. brucei hexokinase 1 inhibition. recombinant TbHK1, G6PDH-coupled NADH A340. inhibition, % at 10 µM. 220,000 tested, 0.11% active. AID 1430;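 active means inhibition of 50% or more in the single-dose primary screen; inactive means inhibition below 50%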
# Numbers stand for hits; i = inactive; ? = inconclusive; nt = not tested or not shown.
SMILES,RanGTP-Impb inh,Runt-SMMHC FRET,Runt-CBFb FRET,Hck-Nef inh,Tb hexokinase
Nc1ccccc1-c1n[nH]c(=S)s1,nt,i,i,i,i
CCOCCCn1c(=N)c(C(N)=S)cc2c(=O)n3cccc(C)c3nc21,173.3,nt,i,i,i
CC(=O)c1nn(-c2cccc(Br)c2)cc1C(=O)c1ccc(Br)cc1,29,i,i,i,i
COc1ccc(C)cc1N(C)C(=O)Cc1c(C(=O)O)n(C)c2ccccc12,i,nt,nt,nt,nt
CC(=O)c1sc2nc(-c3cccs3)ccc2c1N,i,83,i,i,i
Cc1nc(N)c(C#N)c(-c2ccccc2)c1C,i,i,i,i,i
Cc1nn(Cc2ccccc2)c(Cl)c1/C=C/C(=O)OCC(=O)N1CCCC1=O,i,i,i,i,i
CN1/C(=C\C(=O)c2ccco2)C(C)(C)c2ccccc21,i,79,i,i,i
O=c1cc(N2CCc3ccccc3C2)[nH]c(=O)n1Cc1ccc(F)cc1,80,i,i,i,i
CCC(C(=O)OC)n1cnc2c(nnn2-c2ccc(F)cc2)c1=O (stereo not drawn),i,nt,nt,nt,nt
CCc1nnc(NC(=O)C(C)Sc2ccccc2)s1 (stereo not drawn),25,i,i,i,i
COC(=O)c1c(NC(=O)COC(=O)[C@@H](NS(=O)(=O)c2cccc(Cl)c2)C(C)C)sc2c1CCC2,i,i,i,i,i
Cc1ccc2nc(Nc3ccc4[nH]c(=O)[nH]c4c3)c(-n3nc(C)cc3C)nc2c1,40,i,i,i,i
CCCn1nc(NC(=O)C(C)(C)C)c2cc3cc(OC)ccc3nc21,67,nt,nt,nt,nt
Cc1c(Cl)cccc1Nc1ncccc1C(=O)OCC(O)CO (stereo not drawn),19,i,i,i,i
CCNC(=O)c1ccccc1NC(=O)C1CC(=O)N(C(C)C)C1 (stereo not drawn),i,nt,nt,nt,nt
CC(=O)Cc1nsc(NC(=O)c2ccc(-c3cc(C(F)(F)F)ccc3Cl)o2)n1,i,i,i,i,i
COc1ccc(-c2nc(CSCC(=O)NCCCN3CCCC3=O)c(C)o2)cc1,i,nt,nt,nt,nt
Cc1ccc(NC(=S)N(CCCN(C)C)Cc2cc3cc4c(cc3[nH]c2=O)OCO4)c(C)c1,i,i,i,i,i
CCOC(=O)c1c(N)sc(C(=O)OCCOC)c1C,i,i,i,i,i
COc1ccc(OC)c(C2C3=C(CCCC3=O)Nc3c2c(=O)n(C)c(=O)n3C)c1 (stereo not drawn),i,73,i,i,i
Cc1nc(CCNC(=O)CC2C(=O)NCCN2CC(C)C)nc2c1CCC2 (stereo not drawn),i,nt,nt,nt,nt
Cc1cccn2c(=O)c3cc(C#N)c(=NC(=O)c4cccs4)n(CC(C)C)c3nc12,151.3,88.1,i,i,i
CCOC(=O)Cc1csc(NS(=O)(=O)c2ccc3c4c(cccc24)C(=O)N3CC)n1,i,i,i,i,i
Cc1sc(NC(=O)CCCC(=O)O)c(C(N)=O)c1-c1ccccc1,i,i,i,102,i
SMILES,RanGTP-Impb inh,Runt-SMMHC FRET,Runt-CBFb FRET,Hck-Nef inh,Tb hexokinase
COCCN(C(=O)CN1CCc2ccccc2C1)c1c(N)n(Cc2ccccc2)c(=O)[nH]c1=O,i,74.3,i,i,i
COc1cccc(C(=O)Nc2sc3c(c2C(=O)O)CCCC3)c1,i,nt,nt,nt,nt
CCN(CC)CCN1C(=O)C(O)=C(C(=O)c2cccs2)C1c1ccccn1 (stereo not drawn),68,i,i,i,i
CC(NC(=O)CCC(=O)c1ccc(F)cc1)C1CC2CCC1C2 (stereo not drawn),i,i,i,i,i
O=C1C/C(=C\c2c(F)cccc2Cl)N2CCC1CC2,53,i,i,i,i
COC(=O)c1c(C)n(-c2ccccc2)c2ccc(O)cc12,i,i,i,i,i
Cc1ccc(-n2c(N)c(C(=O)Nc3c(C)n(C)n(-c4ccccc4)c3=O)c3nc4ccccc4nc32)cc1,i,i,i,i,i
COC(=O)c1ccsc1NC(=O)CN1CCN(c2ncccn2)CC1,i,nt,nt,nt,nt
O=C(NCCO)c1cccc2c1-c1ccccc1C2=O,i,i,i,i,i
CN1CCc2c(sc(/N=C/c3c[nH]c4ccccc34)c2C#N)C1,i,i,i,i,i
COc1ccc(NC(=O)CSc2nnc(-c3cnccn3)n2C)cc1OC,i,nt,nt,nt,nt
Cc1ncoc1C(=O)N1CCc2c([nH]c3ccccc23)C1C1CCCCC1 (stereo not drawn),?,i,i,i,i
CC(CCc1ccc(O)cc1)NCCc1ccc(O)c(O)c1 (stereo not drawn),40,nt,nt,nt,nt
COC(=O)c1ccc(OCC(=O)c2cccc(OC)c2)cc1,i,i,i,i,i
COc1nccc(C(F)(F)F)c1C(=O)NC(=O)Nc1ccccc1,i,i,i,i,i
COc1cc(-c2n[nH]c(=S)n2/N=C/c2cccn2C)cc(OC)c1OC,i,i,i,i,i
CCOC(=O)CNS(=O)(=O)c1ccc2c3c(cccc13)C(=O)N2CC,21,86,i,i,i
COCCCNC(=O)c1c(N)n(/N=C/c2cccs2)c2nc3ccccc3nc12,i,58,88,i,i
O=C(Cc1ccc([N+](=O)[O-])cc1)N1CCCc2ccccc21,i,i,i,i,i
CCOC(=O)c1sc(Nc2nc3c(OC)cccc3s2)cc1C,i,92.0,i,i,i
Cc1nc(N2CCC(C)CC2)c2c(C)c(C(=O)Nc3cccc(C(F)(F)F)c3)sc2n1,i,i,i,i,i
COCCCNC(=O)c1c(N)n(-c2ccccc2)c2nc3ccccc3nc12,87,81,54,i,i
Cc1ccc(NCc2cccnc2)cc1,i,i,i,i,i
CC(C)CC(C(=O)NCC1CCCO1)N(C(=O)Cn1nnc(-c2ccc(F)cc2)n1)c1ccccc1F (stereo not drawn),?,i,i,i,i
c1ccc(CSc2ccc(-c3ccco3)nn2)cc1,i,i,i,i,i
SMILES,RanGTP-Impb inh,Runt-SMMHC FRET,Runt-CBFb FRET,Hck-Nef inh,Tb hexokinase
CCOC(=O)C(C)c1c(C(=O)c2ccc(C)nc2)c2ccccc2n1C (stereo not drawn),i,52.1,i,i,i
CC(=O)N=c1c(C#N)cc2c(=O)n3ccccc3nc2n1Cc1ccccc1,32,81,138,i,i
CC(C)=CC(=O)NCc1c(Cl)cccc1-n1cccc1,i,i,i,i,i
COCCCn1c(C(=O)N2CCOCC2)cc2c(=O)n3ccccc3nc21,i,nt,nt,nt,nt
COc1cc(/C=C(\C#N)c2nc3ccccc3[nH]2)c([N+](=O)[O-])cc1OCc1ccccc1,i,83,i,i,i
CN1C(=O)C(CC(=O)Nc2ccc(F)cc2)N(Cc2ccco2)C1=S (stereo not drawn),i,i,i,i,i
COc1ccc2c(c1)c(C(=O)CN1CCN(C(=O)c3ccco3)CC1)c(C)n2C,19,i,i,i,i
O=C(COC(=O)C12CC3CC(CC(C3)C1)C2)Nc1nc2c(F)c(F)c(F)cc2s1,i,i,i,i,i
COc1ccc(-c2csc(NC(=O)CCN3C(=O)C4CC=CCC4C3=O)n2)cc1OC (stereo not drawn),i,nt,nt,nt,nt
Cc1cccc2cc3c(NC(=O)C(C)C)nn(C)c3nc12,46.6,i,i,i,i
O=C(O)CC(C(=O)O)N1C(=O)/C(=C/C=C/c2ccco2)SC1=S (stereo not drawn),i,i,i,71,i
COc1cccc2cc(C(=O)NC3CC4CCC3C4)oc12 (stereo not drawn),25.9,nt,nt,nt,nt
C(=C/c1nccc2c1[nH]c1ccccc12)/c1ccc2c(c1)OCO2,120,53,i,i,i
